In ChEMBL document CHEMBL1806389, “Synthesis, in vitro and in vivo evaluation of fluorine-18 labelled FE-GW405833 as a PET tracer for type 2 cannabinoid receptor imaging” (Bioorg Med Chem, 2011):
“And” between values parts separate entries of the source, which are not always exact repeats. Equal entries are not always repeated. The source made the active and inactive calls. The calls are words filed in the database; no cut-off is given here.

Tests used:
[1] = Octanol-phosphate buffer partition coefficient, log D of the compound at pH 7.4; assay type: physicochemical
Summary of the method: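 Radiolabelled tracer partitioned between 1-octanol and 0.025 M phosphate buffer pH 7.4; log D from distribution of radioactivity.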

Cannabinoid receptor 1 = Cannabinoid receptor 1 (Homo sapiens, UniProt P21554); assay: Displacement of [3H]-SR141716A from human CB1 receptor expressed in CHO cells after 1 hrs by beta counting; assay type: cell-based
Sequence of Cannabinoid receptor 1 (P21554 whole entry): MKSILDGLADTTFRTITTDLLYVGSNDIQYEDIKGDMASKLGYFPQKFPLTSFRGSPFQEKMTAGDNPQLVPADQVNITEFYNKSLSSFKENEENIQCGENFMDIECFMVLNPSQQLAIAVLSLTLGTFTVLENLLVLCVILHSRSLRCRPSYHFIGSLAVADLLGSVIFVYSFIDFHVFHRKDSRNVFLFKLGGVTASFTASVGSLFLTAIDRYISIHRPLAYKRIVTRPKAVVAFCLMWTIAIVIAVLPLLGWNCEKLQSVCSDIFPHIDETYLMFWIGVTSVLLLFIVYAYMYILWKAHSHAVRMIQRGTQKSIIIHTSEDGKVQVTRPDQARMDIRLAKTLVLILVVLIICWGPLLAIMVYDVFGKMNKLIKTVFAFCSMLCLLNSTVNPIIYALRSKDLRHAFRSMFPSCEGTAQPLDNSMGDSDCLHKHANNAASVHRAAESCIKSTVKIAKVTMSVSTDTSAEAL

Cannabinoid receptor 2 [2] = molecular target: T1, Cannabinoid receptor 2 (Homo sapiens, UniProt P34972); assay: Displacement of [3H]-CP55940 from human CB2 receptor expressed in CHO cells after 1 hrs by beta counting; assay type: cell-based
T1 sequence (P34972 whole entry): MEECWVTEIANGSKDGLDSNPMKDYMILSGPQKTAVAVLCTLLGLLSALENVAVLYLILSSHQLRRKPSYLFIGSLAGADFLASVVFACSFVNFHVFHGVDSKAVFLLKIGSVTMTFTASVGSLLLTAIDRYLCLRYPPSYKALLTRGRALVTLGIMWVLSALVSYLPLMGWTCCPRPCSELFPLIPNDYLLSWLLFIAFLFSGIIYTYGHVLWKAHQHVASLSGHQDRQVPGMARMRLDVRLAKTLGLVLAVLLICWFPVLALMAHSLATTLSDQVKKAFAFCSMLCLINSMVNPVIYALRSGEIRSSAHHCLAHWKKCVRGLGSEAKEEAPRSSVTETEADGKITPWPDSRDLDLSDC

Cannabinoid receptor 2 [3] = molecular target: T1, Cannabinoid receptor 2; assay: Inverse agonist activity at human CB2 receptor expressed in CHO cells assessed as effect on [35S]-GTPgammaS binding after 1 hrs by beta counting; assay type: functional, cell-based
Kidney [4] = assay: Biodistribution in NMRI mouse kidney at 6 MBq/ml, iv after 2 mins by gamma counting; assay type: ADME, organism-based; settings: in vivo
Summary of the method: (§1)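 Tracer formulated in saline at about 6 MBq/ml (diluted HPLC-purified product); 100 µl given into a tail vein. Mice killed by decapitation at 2 or 60 min p.i.; organs, body parts and blood dissected, weighed and gamma-counted. Values as %ID (cpm in organ/total cpm recovered), %ID/g, or SUV. Total blood mass taken as 7% of body mass. Mean SD, n = 4 per time point.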

Kidney [5] = assay: Biodistribution in NMRI mouse kidney at 6 MBq/ml, iv after 60 mins by gamma counting; assay type: ADME, organism-based; settings: in vivo, 1 h; summary of the method: as §1
[6] = Biodistribution in NMRI mouse urine at 6 MBq/ml, iv after 2 mins by gamma counting; assay type: ADME, organism-based; settings: in vivo; summary of the method: as §1
[7] = Biodistribution in NMRI mouse urine at 6 MBq/ml, iv after 60 mins by gamma counting; assay type: ADME, organism-based; settings: in vivo, 1 h; summary of the method: as §1
Liver [8] = assay: Biodistribution in NMRI mouse liver at 6 MBq/ml, iv after 2 mins by gamma counting; assay type: ADME, organism-based; settings: in vivo; summary of the method: as §1
Liver [9] = assay: Biodistribution in NMRI mouse liver at 6 MBq/ml, iv after 60 mins by gamma counting; assay type: ADME, organism-based; settings: in vivo, 1 h; summary of the method: as §1
Spleen [10] = assay: Biodistribution in NMRI mouse spleen at 6 MBq/ml, iv after 2 mins by gamma counting; assay type: ADME, organism-based; settings: in vivo; summary of the method: as §1
Spleen [11] = assay: Biodistribution in NMRI mouse spleen at 6 MBq/ml, iv after 60 mins by gamma counting; assay type: ADME, organism-based; settings: in vivo, 1 h; summary of the method: as §1
Pancreas [12] = assay: Biodistribution in NMRI mouse pancreas at 6 MBq/ml, iv after 2 mins by gamma counting; assay type: ADME, organism-based; settings: in vivo; summary of the method: as §1
Pancreas [13] = assay: Biodistribution in NMRI mouse pancreas at 6 MBq/ml, iv after 60 mins by gamma counting; assay type: ADME, organism-based; settings: in vivo, 1 h; summary of the method: as §1
Lung [14] = assay: Biodistribution in NMRI mouse lungs at 6 MBq/ml, iv after 2 mins by gamma counting; assay type: ADME, organism-based; settings: in vivo; summary of the method: as §1
Lung [15] = assay: Biodistribution in NMRI mouse lungs at 6 MBq/ml, iv after 60 mins by gamma counting; assay type: ADME, organism-based; settings: in vivo, 1 h; summary of the method: as §1
Heart [16] = assay: Biodistribution in NMRI mouse heart at 6 MBq/ml, iv after 2 mins by gamma counting; assay type: ADME, organism-based; settings: in vivo; summary of the method: as §1
Heart [17] = assay: Biodistribution in NMRI mouse heart at 6 MBq/ml, iv after 60 mins by gamma counting; assay type: ADME, organism-based; settings: in vivo, 1 h; summary of the method: as §1
Intestine [18] = assay: Biodistribution in NMRI mouse intestine at 6 MBq/ml, iv after 2 mins by gamma counting; assay type: ADME, organism-based; settings: in vivo; summary of the method: as §1
Intestine [19] = assay: Biodistribution in NMRI mouse intestine at 6 MBq/ml, iv after 60 mins by gamma counting; assay type: ADME, organism-based; settings: in vivo, 1 h; summary of the method: as §1
Stomach [20] = assay: Biodistribution in NMRI mouse stomach at 6 MBq/ml, iv after 2 mins by gamma counting; assay type: ADME, organism-based; settings: in vivo; summary of the method: as §1
Stomach [21] = assay: Biodistribution in NMRI mouse stomach at 6 MBq/ml, iv after 60 mins by gamma counting; assay type: ADME, organism-based; settings: in vivo, 1 h; summary of the method: as §1
Blood [22] = assay: Biodistribution in NMRI mouse blood at 6 MBq/ml, iv after 2 mins by gamma counting; assay type: ADME, organism-based; settings: in vivo; summary of the method: as §1
Blood [23] = assay: Biodistribution in NMRI mouse blood at 6 MBq/ml, iv after 60 mins by gamma counting; assay type: ADME, organism-based; settings: in vivo, 1 h; summary of the method: as §1
Brain [24] = assay: Biodistribution in NMRI mouse brain at 6 MBq/ml, iv after 2 mins by gamma counting; assay type: ADME, organism-based; settings: in vivo; summary of the method: as §1
Brain [25] = assay: Biodistribution in NMRI mouse brain at 6 MBq/ml, iv after 60 mins by gamma counting; assay type: ADME, organism-based; settings: in vivo, 1 h; summary of the method: as §1
[26] = Metabolic stability in NMRI mouse plasma at 6 MBq/ml, iv after 2 mins by HPLC analysis; assay type: ADME, organism-based; settings: read-out: Stability
Summary of the method: (§2)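 Normal NMRI mice were given the tracer IV, and plasma and brain were sampled at 2, 10 or 30 min. The percentage of intact tracer was measured by reversed-phase HPLC with 0.05 M ammonium acetate pH 6.9/acetonitrile eluent, 30/70 for plasma and 40/60 for brain, at 1 ml/min.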

[27] = Metabolic stability in NMRI mouse plasma at 6 MBq/ml, iv after 10 mins by HPLC analysis; assay type: ADME, organism-based; settings: read-out: Stability; summary of the method: as §2
[28] = Metabolic stability in NMRI mouse plasma at 6 MBq/ml, iv after 30 mins by HPLC analysis; assay type: ADME, organism-based; settings: read-out: Stability; summary of the method: as §2
[29] = Metabolic stability in NMRI mouse brain at 6 MBq/ml, iv after 2 mins by HPLC analysis; assay type: ADME, organism-based; settings: read-out: Stability; summary of the method: as §2
[30] = Metabolic stability in NMRI mouse brain at 6 MBq/ml, iv after 10 mins by HPLC analysis; assay type: ADME, organism-based; settings: read-out: Stability; summary of the method: as §2
[31] = Metabolic stability in NMRI mouse brain at 6 MBq/ml, iv after 30 mins by HPLC analysis; assay type: ADME, organism-based; settings: read-out: Stability; summary of the method: as §2
Brain [32] = assay: Biodistribution in Wistar rat brain after 60 mins; assay type: ADME, organism-based; settings: in vivo, 1 h
Striatum [33] = assay: In vivo binding affinity to human CB2 receptor D80N mutant expressed in Fisher rat right striatum at 37 MBq, iv after 60 mins by microPET study relative to left striatum; assay type: functional
Summary of the method: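 Normal 8-week-old Fisher rat received stereotactic AAV2/7-eGFP-T2A-hCB2R(D80N) vector in the right striatum and a control eGFP vector in the left striatum. Scanned 34 days later under 3% isoflurane in 2.0 L/min oxygen. Dynamic microPET started immediately after IV injection of about 37 MBq tracer. Images spatially normalized to stereotactic space; striatal time-activity curves from predefined volumes of interest.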

Striatum [34] = assay: In vivo binding affinity to human CB2 receptor D80N mutant expressed in Fisher rat […] at 37 MBq, iv after up to 60 mins by microPET study; assay type: functional, organism-based; settings: 37 M, tested as the 18F-labelled form
Cannabinoid receptor 2 [35] = molecular target: T1, Cannabinoid receptor 2; assay: Inverse agonist activity at human CB2 receptor expressed in CHO cells assessed as effect on [35S]-GTPgammaS binding after 1 hrs by beta counting relative to control; assay type: functional, cell-based; settings: tested as the 18F-labelled form

## Cc1c(CCN2CCOCC2)c2cc(OCC[18F])ccc2n1C(=O)c1cccc(Cl)c1Cl
[1]
  logD: 2.8
Cannabinoid receptor 1
  Ki: 10000 nM
Cannabinoid receptor 2 [2]
  Ki: 27 nM
Cannabinoid receptor 2 [3]
  EC50: 17.9 nM
Kidney [4]
  Drug uptake: 9.8 %ID and 15.8 % ID/g
  SUV: 5.5
Kidney [5]
  Drug uptake: 2.2 %ID and 3.4 % ID/g
  SUV: 1.2
[6]
  Drug uptake: 0.1 %ID
[7]
  Drug uptake: 1.4 %ID
Liver [8]
  Drug uptake: 47.4 %ID and 26.3 % ID/g
  SUV: 9.1
Liver [9]
  Drug uptake: 23.7 %ID and 11.4 % ID/g
  SUV: 4
Spleen [10]
  SUV: 3.3
Spleen [11]
  SUV: 1.1
Pancreas [12]
  SUV: 1.2
Pancreas [13]
  SUV: 0.8
Lung [14]
  SUV: 4.5
Lung [15]
  SUV: 0.8
Heart [16]
  SUV: 2.7
Heart [17]
  SUV: 0.7
Intestine [18]
  Drug uptake: 8.9 %ID
Intestine [19]
  Drug uptake: 35.7 %ID
Stomach [20]
  Drug uptake: 1.3 %ID
Stomach [21]
  Drug uptake: 1.8 %ID
Blood [22]
  Drug uptake: 4.5 %ID and 1.9 % ID/g
  SUV: 0.6
Blood [23]
  Drug uptake: 5 %ID and 2.1 % ID/g
  SUV: 0.7
Brain [24]
  Drug uptake: 1.3 %ID and 2.9 % ID/g
  SUV: 1
Brain [25]
  Drug uptake: 0.7 %ID and 1.6 % ID/g
  SUV: 0.6
[26]
  remaining at 2 min: 84%
[27]
  remaining at 10 min: 52%
[28]
  remaining at 0.5 h: 12%
[29]
  remaining at 2 min: 95%
[30]
  remaining at 10 min: 79%
[31]
  remaining at 0.5 h: 48%

## Cc1c(CCN2CCOCC2)c2cc(O[11CH3])ccc2n1C(=O)c1cccc(Cl)c1Cl
Brain [32]
  Drug uptake: 0.1 %ID
Striatum [33]
  Ratio: 1.6

## Cc1c(CCN2CCOCC2)c2cc(OCCF)ccc2n1C(=O)c1cccc(Cl)c1Cl
Striatum [34]
  Activity: Active
Cannabinoid receptor 2 [35]
  Emax: -82%
